Reference: ChEMBL document CHEMBL1800056, “Discovery of 2-(6-{[(6-fluoroquinolin-2-yl)methyl]amino}bicyclo[3.1.0]hex-3-yl)-N-hydroxypyrimidine-5-carboxamide (CHR-3996), a class I selective orally active histone deacetylase inhibitor” (J Med Chem, 2010)
In brackets after ≈: the same amount, converted by molar mass.

Key:
[1] = AUC (0 to t) in plasma of CD1 mouse at 3 mg/kg, po; type: ADME, organism-based; design: dose 3 mg/kg, route oral
Summary of the method: (§1)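 Oral cassette PK in CD1 mice: four compounds per cassette, each at 3 mg/kg po. AUC0-t (ng h/mL) measured in plasma and spleen; spleen/plasma AUC ratio reported.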

[2] = AUC (0 to t) in spleen of CD1 mouse at 3 mg/kg, po; type: ADME, organism-based; design: dose 3 mg/kg, route oral; summary of the method: as §1
Histone deacetylase = assay: Inhibition of HDAC in human HeLa cells nuclear extract using fluor de Lys as substrate preincubated for 5 mins by fluorometric analysis; type: cell-based
[3] = Ratio of GI50 for human HCT116 cells to IC50 for HDAC in human HeLa cell nuclear extracts
Summary of the method: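 Cell/enzyme ratio = HCT116 GI50 divided by HDAC IC50. Enzyme: HeLa nuclear extract (10 μg protein), 5 min preincubation, then Fluor de Lys substrate 62.5 μM, 15 min at room temperature. Stopped with developer containing trichostatin A; fluorescence ex 355/em 455 nm; eight concentrations in duplicate. Cells: HCT116, 72 h exposure (0.6-10000 nM), WST-1 read at 450 nm, n = 6.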

HCT-116 [4] = assay: Antiproliferative activity against human HCT116 cells after 72 hrs by WST-1 assay; type: functional
Summary of the method: (§2)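 Cells seeded at (1-5) × 10³/well in serum-containing medium for 24 h at 37 °C, 5% CO₂. Inhibitor added at 0.6-10000 nM for 72 h, with WST-1 pulse over the final 4 h. Formazan read at 450 nm (reference 650 nm). Expressed as % inhibition of vehicle response; GI50 is the concentration inhibiting 50% of vehicle response; n = 6 replicates.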

Spleen = assay: Ratio of AUC (0 to t) in spleen to plasma of CD1 mouse at 3 mg/kg, po; conditions: in vivo
[5] = Clearance in human liver microsomes assessed as compound remaining after 30 mins; type: ADME, Microsome; conditions: read-out: Activity
Cytochrome P450 2D6 = Cytochrome P450 2D6 (Homo sapiens, UniProt P10635); assay: Inhibition of CYP2D6; type: ADME
Cytochrome P450 2D6, sequence (P10635 whole entry): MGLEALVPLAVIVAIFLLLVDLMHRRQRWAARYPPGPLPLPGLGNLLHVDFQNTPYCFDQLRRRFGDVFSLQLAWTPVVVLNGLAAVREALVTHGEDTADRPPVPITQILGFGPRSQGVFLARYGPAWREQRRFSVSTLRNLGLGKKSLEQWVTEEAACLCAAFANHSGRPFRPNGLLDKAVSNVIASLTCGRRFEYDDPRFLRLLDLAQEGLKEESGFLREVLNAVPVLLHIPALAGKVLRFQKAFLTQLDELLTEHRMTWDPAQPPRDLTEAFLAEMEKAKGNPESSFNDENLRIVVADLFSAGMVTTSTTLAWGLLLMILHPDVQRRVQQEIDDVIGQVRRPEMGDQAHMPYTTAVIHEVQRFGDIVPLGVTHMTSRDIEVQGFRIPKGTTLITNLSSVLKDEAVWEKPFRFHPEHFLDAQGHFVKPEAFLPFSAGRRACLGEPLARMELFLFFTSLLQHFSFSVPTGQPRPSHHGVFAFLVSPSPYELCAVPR

Cytochrome P450 2C19 = Cytochrome P450 2C19 (Homo sapiens, UniProt P33261); assay: Inhibition of CYP2C19; type: ADME
Cytochrome P450 2C19, sequence (P33261 whole entry): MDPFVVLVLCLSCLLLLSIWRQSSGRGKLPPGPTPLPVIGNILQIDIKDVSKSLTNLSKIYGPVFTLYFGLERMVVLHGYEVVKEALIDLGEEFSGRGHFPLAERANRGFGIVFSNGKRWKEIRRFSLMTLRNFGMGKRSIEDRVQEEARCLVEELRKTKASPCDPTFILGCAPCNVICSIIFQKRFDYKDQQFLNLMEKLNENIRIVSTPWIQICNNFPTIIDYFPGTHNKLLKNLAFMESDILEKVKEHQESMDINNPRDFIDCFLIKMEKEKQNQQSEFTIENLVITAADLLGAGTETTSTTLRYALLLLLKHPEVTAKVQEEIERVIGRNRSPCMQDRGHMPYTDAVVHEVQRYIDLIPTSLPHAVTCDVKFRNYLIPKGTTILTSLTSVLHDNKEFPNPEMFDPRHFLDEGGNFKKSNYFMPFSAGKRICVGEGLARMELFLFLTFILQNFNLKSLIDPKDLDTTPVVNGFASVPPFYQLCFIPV

[6] = Clearance in mouse liver microsomes assessed as compound remaining after 30 mins; type: ADME, Microsome; conditions: read-out: Activity
[7] = Aqueous solubility of the compound in PBS at pH 5.5; type: physicochemical
Cytochrome P450 3A4 = Cytochrome P450 3A4 (Homo sapiens, UniProt P08684); assay: Inhibition of CYP3A4; type: ADME
Cytochrome P450 3A4, sequence (P08684 whole entry): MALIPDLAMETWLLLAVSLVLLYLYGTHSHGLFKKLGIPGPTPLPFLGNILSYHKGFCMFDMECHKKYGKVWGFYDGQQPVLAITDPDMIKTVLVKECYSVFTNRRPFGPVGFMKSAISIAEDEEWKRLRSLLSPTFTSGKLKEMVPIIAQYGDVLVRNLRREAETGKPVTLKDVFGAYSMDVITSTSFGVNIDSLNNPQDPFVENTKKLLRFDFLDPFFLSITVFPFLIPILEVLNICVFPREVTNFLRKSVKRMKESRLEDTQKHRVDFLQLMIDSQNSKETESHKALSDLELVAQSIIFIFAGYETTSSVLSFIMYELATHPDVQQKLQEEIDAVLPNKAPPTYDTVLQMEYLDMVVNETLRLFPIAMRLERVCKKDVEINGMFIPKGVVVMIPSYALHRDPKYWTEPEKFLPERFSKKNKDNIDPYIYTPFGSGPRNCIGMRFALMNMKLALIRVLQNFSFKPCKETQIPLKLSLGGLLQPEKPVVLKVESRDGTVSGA

[8] = Aqueous solubility of the compound in PBS at pH 7.4; type: physicochemical
A549 = assay: Antiproliferative activity against human A549 cells after 72 hrs by WST-1 assay; type: functional; summary of the method: as §2
[9] = Antiproliferative activity against human […] cells after 72 hrs by WST-1 assay; type: functional; summary of the method: as §2
COR-L23 [10] = assay: Antiproliferative activity against human COR-L23 cells after 72 hrs by WST-1 assay; type: functional; summary of the method: as §2
HCT-116 [11] = assay: Cell cycle arrest in human HCT116 cells assessed as accumulation at sub-G1 phase at 300 nM after 15 hrs by propidium iodide staining based flow cytometric analysis; type: functional
COR-L23 [12] = assay: Antiproliferative activity against doxorubicin-resistant human COR-L23 cells after 72 hrs by WST-1 assay; type: functional; summary of the method: as §2
HepG2 = assay: Antiproliferative activity against human HepG2 cells after 72 hrs by WST-1 assay; type: functional; summary of the method: as §2
HCT-116 [13] = assay: Cell cycle arrest in human HCT116 cells assessed as accumulation at S phase at 300 nM after 15 hrs by propidium iodide staining based flow cytometric analysis; type: functional
MG-63 = assay: Antiproliferative activity against human MG63 cells after 72 hrs by WST-1 assay; type: functional; summary of the method: as §2
U-937 = assay: Antiproliferative activity against human U937 cells after 72 hrs by WST-1 assay; type: functional; summary of the method: as §2
A2780 = assay: Antiproliferative activity against human A2780 cells after 72 hrs by WST-1 assay; type: functional; summary of the method: as §2
HCT-116 [14] = assay: Cell cycle arrest in human HCT116 cells assessed as accumulation at G2/M phase at 300 nM after 15 hrs by propidium iodide staining based flow cytometric analysis; type: functional
MIA PaCa-2 = assay: Antiproliferative activity against human MIAPaCa2 cells after 72 hrs by WST-1 assay; type: functional; summary of the method: as §2
LoVo = assay: Antiproliferative activity against human LoVo cells after 72 hrs by WST-1 assay; type: functional; summary of the method: as §2
MOLT-4 = assay: Antiproliferative activity against human MOLT4 cells after 72 hrs by WST-1 assay; type: functional; summary of the method: as §2
HCT-116 [15] = assay: Cell cycle arrest in human HCT116 cells assessed as accumulation at G1 phase at 300 nM after 15 hrs by propidium iodide staining based flow cytometric analysis; type: functional

Compound	IC50 (Histone deacetylase) [nM]	GI50 (HCT-116 [4]; Homo sapiens, HCT-116, 72 h) [nM]	Ratio [3]	other results
O=C(NO)c1cnc(N2C[C@@H]3[C@H](C2)[C@H]3NCc2ccc(Oc3ccccc3)cc2)nc1	16	120	7.5	AUC(0-t) [1]: 52 ng·h/mL; AUC(0-t) [2]: 219 ng·h/mL; Ratio (Spleen): 4.2
COc1ccc(CN[C@H]2[C@@H]3CN(c4ncc(C(=O)NO)cn4)C[C@@H]32)cc1	20	190	9.5	
O=C(NO)c1cnc(N2C[C@@H]3[C@H](C2)[C@H]3NCc2ccc(Br)cc2)nc1	14	250	18	
O=C(NO)c1cnc(N2C[C@@H]3[C@H](C2)[C@H]3NS(=O)(=O)c2cccs2)nc1	27	> 10000	>370	
O=C(NO)c1cnc(N2C[C@@H]3[C@H](C2)[C@H]3NCc2ccc3ccccc3c2)nc1	12.4	160	13	AUC(0-t) [1]: 50 ng·h/mL; remaining at 0.5 h [5]: 40%; AUC(0-t) [2]: 145 ng·h/mL; IC50 (Cytochrome P450 2D6): > 50000 nM; IC50 (Cytochrome P450 2C19): > 50000 nM; remaining at 0.5 h [6]: 100%; solubility [7]: 208 µg/mL (≈ 554 µM); IC50 (Cytochrome P450 3A4): > 50000 nM; Ratio (Spleen): 2.9; solubility [8]: 12 µg/mL (≈ 32 µM)
O=C(NO)c1cnc(N2C[C@@H]3[C@H](C2)[C@H]3NCc2ccc(F)cc2)nc1	27	380	14	
O=C(NO)c1cnc(N2C[C@@H]3[C@H](C2)[C@H]3NCC2CCCCC2)nc1	44	160	4	
CN([C@H]1[C@@H]2CN(c3ncc(C(=O)NO)cn3)C[C@@H]21)S(=O)(=O)c1ccc2ccccc2c1	23	1000	44	
O=C(NO)c1cnc(N2C[C@@H]3[C@H](C2)[C@H]3NCc2ccc(-c3ccccc3)cc2)nc1	14	56	4	
O=C(NO)c1cnc(N2C[C@@H]3[C@H](C2)[C@H]3NCc2cc(C(F)(F)F)cc(C(F)(F)F)c2)nc1	16	200	12.5	
O=C(NO)c1cnc(N2C[C@@H]3[C@H](C2)[C@H]3NC(=O)c2ccccc2)nc1	57	5100	89	
O=C(NO)c1cnc(N2C[C@@H]3[C@H](C2)[C@H]3NS(=O)(=O)c2ccc3ccccc3c2)nc1	6.5	440	73	remaining at 0.5 h [5]: 43%; IC50 (Cytochrome P450 2D6): 10000 nM; IC50 (Cytochrome P450 2C19): 10000 nM; remaining at 0.5 h [6]: 66%; solubility [7]: 74 µg/mL (≈ 174 µM); IC50 (Cytochrome P450 3A4): 10000 nM; solubility [8]: 34 µg/mL (≈ 79.9 µM)
O=C(CCCCCCC(=O)Nc1ccccc1)NO [VORINOSTAT]				GI50 (A549): 5700 nM; GI50 [9]: 2100 nM; GI50 (COR-L23 [10]): 1100 nM; Activity (HCT-116 [11]): 19%; GI50 (COR-L23 [12]): 3300 nM; GI50 (HepG2): 4600 nM; Activity (HCT-116 [13]): 14%; GI50 (MG-63): > 10000 nM; GI50 (U-937): 450 nM; GI50 (A2780): 3150 nM; Activity (HCT-116 [14]): 32%; GI50 (MIA PaCa-2): 3500 nM; GI50 (LoVo): 1700 nM; GI50 (HCT-116 [4]): 740 nM; GI50 (MOLT-4): 670 nM; Activity (HCT-116 [15]): 35%
O=C(NO)c1cnc(N2C[C@@H]3[C@H](C2)[C@H]3NCc2ccc(OC(F)(F)F)cc2)nc1	15	120	8	AUC(0-t) [1]: 83 ng·h/mL; AUC(0-t) [2]: 251 ng·h/mL; Ratio (Spleen): 3

More lines, main results first:

IC50 (Histone deacetylase) [nM]	GI50 (HCT-116 [4]; Homo sapiens, HCT-116, 72 h) [nM]	Compound	Ratio [3]	other results
16	200	O=C(NO)c1cnc(N2C[C@@H]3[C@H](C2)[C@H]3NCc2cc(F)cc(F)c2)nc1	13	
34	700	O=C(NO)c1cnc(N2C[C@@H]3[C@H](C2)[C@H]3NCc2ccc(C(F)(F)F)cc2)nc1	21	
22	410	CCCCc1ccc(CN[C@H]2[C@@H]3CN(c4ncc(C(=O)NO)cn4)C[C@@H]32)cc1	18	
10	120	O=C(NO)c1cnc(N2C[C@@H]3[C@H](C2)[C@H]3NCc2ccccc2)nc1	12	
9		O=C(NO)c1cnc(N2C[C@@H]3[C@H](C2)[C@H]3NCc2ccc3ccccc3n2)nc1		AUC(0-t) [1]: 42 ng·h/mL; AUC(0-t) [2]: 294 ng·h/mL; Ratio (Spleen): 7
32	370	O=C(NO)c1cnc(N2CC3C(CNCc4ccc5ccccc5c4)C3C2)nc1 (centres undefined)	12	
34	280	O=C(NO)c1cnc(N2C[C@@H]3[C@H](C2)[C@H]3NCCc2ccccc2)nc1	8	
13	410	O=C(NO)c1cnc(N2C[C@@H]3[C@H](C2)[C@H]3NC(=O)c2ccc3ccccc3c2)nc1	32	
30	270	N#Cc1ccc(CN[C@H]2[C@@H]3CN(c4ncc(C(=O)NO)cn4)C[C@@H]32)cc1	9	
40	3600	O=C(NO)c1cnc(N2C[C@@H]3[C@H](C2)[C@H]3NC(=O)c2cccs2)nc1	90	
